Bioassay records: PubChem BioAssay, several laboratories
In the library only some 4.3% were active in any assay of this set; here they are far more common.
FLuc stim CS: FLuc activators, initial screening, artefact control for FLuc-dependent activation tests, biochemical, ATPlite luminescence; Luciferin 4-monooxygenase (Photinus pyralis), P08659; ATPlite luciferase biochemical, 10 min; 0 = ATP-free wells, 1 = DMSO control; activation factor at 10 µM; 200,000 tested, under 10 active; AID 1027, 2008;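 active = luciferase activation factor, scaled between plate controls, of at least 2 with compound at 10 µM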
Target sequence (P08659 whole entry, looked up): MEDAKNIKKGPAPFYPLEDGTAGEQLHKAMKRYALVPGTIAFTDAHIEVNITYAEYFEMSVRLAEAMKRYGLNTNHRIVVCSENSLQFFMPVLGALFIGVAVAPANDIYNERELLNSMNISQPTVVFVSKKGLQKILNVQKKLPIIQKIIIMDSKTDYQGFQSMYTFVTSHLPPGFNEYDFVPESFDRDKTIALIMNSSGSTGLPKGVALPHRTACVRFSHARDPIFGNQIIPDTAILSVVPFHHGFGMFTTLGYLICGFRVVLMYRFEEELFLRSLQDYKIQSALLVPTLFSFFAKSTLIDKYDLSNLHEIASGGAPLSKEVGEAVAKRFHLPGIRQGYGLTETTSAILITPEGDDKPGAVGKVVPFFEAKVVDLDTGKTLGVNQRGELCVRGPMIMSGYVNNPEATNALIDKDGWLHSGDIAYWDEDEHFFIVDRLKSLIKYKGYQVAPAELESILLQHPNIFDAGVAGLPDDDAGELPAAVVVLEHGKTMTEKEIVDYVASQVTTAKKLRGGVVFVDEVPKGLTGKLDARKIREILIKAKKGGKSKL
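Material: luciferase plus luciferin reagent, cell-free. Medium: PBS buffer for ATP. Also added: ATP substrate, dispensed from a 10.24 µM working solution in PBS. Doses: test compounds dosed from 2 mM stocks in 100% DMSO. Incubation: 10 min post-reagent at room temperature. Technique: light output (luminescence). Read-out basis: luminescence gain marking luciferase activators.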
NF-kB expr up: activators of NF-kB expression in neurons, primary screen, cell-based, HTS; human neuronal cells, NF-kB reporter expression; active compounds read high; fold change at 12.5 µM; 1.6% of 190,000 active; in the data active = fold change above about 3.3
APP 5'UTR act: activators of APP 5'UTR luciferase reporter, primary screen, SH-SY5Y cells; SH-SY5Y APP 5'UTR luciferase reporter, luminescence; zero percent = DMSO vehicle wells; activation, % at 2 µM; 1% of 190,000 active;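 active = activation above a set limit, based on mean plus 3 SD of controls, cut at about 140% in these data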
FLuc inhib CS: firefly luciferase enzyme inhibitors, primary screen, artefact control for luciferase-based inhibitor screens, biochemical, luminescence, ATPLite | inhibition, % at 10 µM | 10 min | AID 1006, 2008 | 1.5% of 200,000 active;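 active = inhibition above about 50% when tested at 10 µM, limit read from the data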
STAT1 activator: STAT1 signaling activators, primary screen, cell-based, HTS, luciferase reporter. NIH 3T3 STAT1-luciferase reporter, IFN-gamma, luminescence; 100% = IFN-gamma alone, no compound. activation (% of control), % at 5.5 µM. 2.6% of 200,000 active;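 active = activation above the screen-wide mean activation plus 3 SD, cut at about 130% in these data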
Of the large screens only hits and unclear results are named; the others gave an inactive call.

C/C(=N\OC(=O)c1c(-c2c(F)cccc2Cl)noc1C)c1nccs1	none (no result: NF-kB expr up)
Cc1ccc(NC(=O)c2ccccc2)s1	NF-kB expr up 6.6, APP 5'UTR act 160, FLuc inhib CS 76
[O-]/[N+](=C\c1ccncc1)c1ccc(Br)cc1	NF-kB expr up 4.52
COc1ccc(CC(=O)N(C)C2CCCCC2)cc1S(=O)(=O)N1CCOCC1	none
Cc1ccc(-n2c(C)cc(C(=O)CSc3n[nH]c(N)n3)c2C)cc1	none
Fc1ccc(N=C2NN=C(c3cc(F)ccc3F)CS2)cc1	none
O=C(NC(=S)Nc1ccc(Cc2ccncc2)cc1)c1ccc(F)cc1	none
Cc1ccc(C(=O)N2CCN(Cc3ccc4c(c3)OCO4)CC2)cc1[N+](=O)[O-]	none
CN=c1scc(C)n1/N=C/c1ccc(O)cc1	NF-kB expr up 12, FLuc inhib CS 54.0
Clc1ccc(-c2nnc(-c3ccc(Br)o3)o2)c(Cl)c1	STAT1 activator 139
COC(=O)Cc1c(C)nc2nc(-c3ccccc3)[nH]n2c1=O	none
O=S(=O)(c1ccc(F)cc1)c1snnc1-c1ccccc1	none
c1ccc(Nc2nc(-c3ccncc3)cs2)cc1	STAT1 activator 145.3
CCOc1ccc2ccccc2c1CNCCN1CCOCC1	NF-kB expr up 7.73
CCC(C)n1c(SCc2ccc([N+](=O)[O-])cc2)nc2ccsc2c1=O (stereo not drawn)	none
CCC(=O)NC(=S)Nc1ccc(N2CCN(C(=O)c3ccc(Cl)cc3)CC2)cc1	none
CCOC(=O)C(C)N1N=C(/C=C/c2ccc(C)cc2)CCC1=O (stereo not drawn)	none
CCc1ccc2oc(-c3ccc(OC)cc3)cc(=Nc3c(C)n(C)n(-c4ccccc4)c3=O)c2c1	APP 5'UTR act 173
CCCSc1nnc(Nc2ccccc2C)s1	STAT1 activator 129
O=C(c1ccc(Br)o1)N1CCCc2ccccc21	none
CC(=O)c1sc(N/N=C2\CC3CC2C(C)C3(C)C)nc1C (stereo not drawn)	STAT1 activator 131
O=c1/c(=C\c2ccc(F)cc2)sc2n1CCCN=2	APP 5'UTR act 170, STAT1 activator 149
CCC1SC(=NC(=O)c2ccc(Cl)c(Cl)c2)NC1=O (stereo not drawn)	FLuc inhib CS 59
Nc1nnc(CC(=O)N/N=C/c2cccc(OCCOc3ccccc3)c2)s1	STAT1 activator 129
CC(=O)c1sc(NC(=O)C2(F)C(F)(F)C(F)(F)C(F)(F)C(F)(F)C2(F)F)nc1C	none
C/C(=N\NC(=O)C1COc2ccccc2O1)c1ccc(N2CCOCC2)cc1 (stereo not drawn)	none
Brc1ccc(-c2nc3ccccc3s2)s1	NF-kB expr up 6.8, FLuc inhib CS 64, STAT1 activator 137
Cc1ccc(C2CC(c3ccc(C)cc3)n3nc(N)nc3N2)cc1 (stereo not drawn)	none
c1ccc2sc(NCC3CCCO3)nc2c1 (stereo not drawn)	STAT1 activator 135.6
COCCn1c(C)cc(C(=O)COC(=O)c2ccc(NC(=O)CC#N)cc2)c1C	APP 5'UTR act 149, STAT1 activator 134
N/C(=N\OC(=O)/C=C/c1ccccc1Cl)c1ccncc1	NF-kB expr up 3.8, APP 5'UTR act 235.3
O=c1c(Cl)c(NCc2ccccc2Cl)cnn1C12CC3CC(CC(C3)C1)C2	none
Cc1cc(C(=O)COC(=O)c2ccncc2)c(C)n1CCc1ccc(F)cc1	none
COc1cccc(CC(=O)N[C@@H](CCSC)c2nc3ccccc3[nH]2)c1	none
O=C(CN1CCCc2ccccc21)NCc1ccccc1Cl	none
Nc1c(C(=O)Nc2ccc(Cl)c(Cl)c2)sc2nc(-c3cccnc3)ccc12	none
COCCOCCn1c(/C=C/c2ccccc2)nc2ccccc21	NF-kB expr up 6, APP 5'UTR act 166, FLuc inhib CS 84, STAT1 activator 135
O=C(Nc1nc2c(s1)CCCC2)Oc1ccccc1	none
CCCn1c(/C=C/c2ccccc2)nc2ccccc21	NF-kB expr up 5.6, FLuc inhib CS 72, STAT1 activator 144
CSCc1ccc(C(=O)Nc2ccc(C(N)=O)cc2)cc1	STAT1 activator 147
CCn1cnc2cc(NCc3cccs3)ccc21	none
O=C(Oc1cccc(C(=S)N2CCOCC2)c1)c1cc([N+](=O)[O-])cc([N+](=O)[O-])c1	none
COc1ccc(NC(=O)NCCC2=CCCCC2)cc1	STAT1 activator 129
Cc1cc(Br)ccc1NC(=O)CN1C(=S)NC(C)(C)CC1C (stereo not drawn)	none
CC1CCC/C(=C(\C#N)c2nc(-c3cc4ccccc4oc3=O)cs2)C1 (stereo not drawn)	APP 5'UTR act 148.2
Cc1cccc(/C=C(\C(=O)C(=O)O)c2ccc3ccccc3n2)c1	STAT1 activator 148
Clc1ccc(OCc2nnc(-c3ccccc3Br)o2)cc1	none
CCCC(=O)NC(=S)Nc1ccc(NC(=O)C(C)C)c(OC)c1	none
O=C(CSc1ccc(F)cc1)NCCSc1ccccc1	none
O=C(Nc1ccc(N2CCCCCC2)cc1)c1ccccc1Cl	NF-kB expr up 4.7, STAT1 activator 147
Cc1c(C(=O)NCc2ccoc2)oc2ccc3c(c12)C(=O)CC(C)(C)O3	NF-kB expr up 3.85, STAT1 activator 146.5
COC(=O)C(C)Sc1ncnc2c1nnn2-c1ccc(F)cc1 (stereo not drawn)	STAT1 activator 137
Fc1cccc(-c2cc3nc4c(c(NCc5ccco5)n3n2)CCCC4)c1	NF-kB expr up 4.6, APP 5'UTR act 166, STAT1 activator 143
COc1cccc(Nc2nc3ccc(OC)cc3s2)c1	NF-kB expr up 4.7, APP 5'UTR act 195, STAT1 activator 129
Cc1ccc(NC(=O)c2noc3c2CCC3)cc1C	NF-kB expr up 8.3, APP 5'UTR act 182
COc1ccc(-c2cc(-c3ccccc3)c(C#N)c(S(C)=O)n2)cc1 (stereo not drawn)	NF-kB expr up 3.6 (no result: APP 5'UTR act)
Cc1ccc2sc(-c3ccc(NC(=O)CCN4C(=O)c5ccccc5C4=O)cc3)nc2c1	APP 5'UTR act 161.8, STAT1 activator 149.9
COc1ccc(N2C(=O)CCC(C(=O)N3CCN(c4ccccn4)CC3)C2c2ccc(F)cc2)cc1 (stereo not drawn)	none
